Reference: paper PMC6140336 (Cell, 2018)

Experiments:
[1] = tested on: TCR55-transduced 58−/− T cells; experiment: IL-2 ELISA, TCR55-transduced cell line; type: cell-based, murine; settings: peptide-pulsed KG-1 APCs or OKT3, 24 hrs, result in words
Procedure, shortened: (§1)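 58−/− cells carrying the TCR were rested overnight in complete RPMI. KG-1 APCs were pulsed with peptide for 2 h or overnight at 37 °C, washed, and mixed 1:1 with the T cells for 24 hrs at 37 °C. Secreted mouse IL-2 was measured by sandwich ELISA (avidin-HRP, TMB, H3PO4 stop) read at 450 and 570 nm. Biological and technical triplicates.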

[2] = tested on: TCR589-transduced 58−/− T cells; experiment: IL-2 ELISA, TCR589-transduced cell line; type: cell-based, murine; settings: peptide-pulsed KG-1 APCs or OKT3, 24 hrs, result in words
Procedure, shortened: as §1

[3] = tested on: SKW3 T cells expressing TCR55; experiment: pERK1/2 phospho-flow cytometry, TCR55 cells; type: cell-based, human; settings: peptide-pulsed KG-1 cells or OKT3, 15 minutes, result in words
[4] = tested on: SKW3 T cells expressing TCR589; experiment: pERK1/2 phospho-flow cytometry, TCR589 cells; type: cell-based, human; settings: peptide-pulsed KG-1 cells or OKT3, 15 minutes, result in words
Procedure, shortened: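 SKW3 cells were rested overnight. Peptide-pulsed KG-1 cells (2 h) were washed and mixed 1:1 with them (125,000 each), then co-cultured 15 min at 37 °C. Cells were fixed in 4% PFA then Cytofix (30 min, 37 °C), permeabilised in ice-cold methanol or Perm Buffer III, and stained 1 h at RT with anti-pERK1/2 (1:50) and anti-CD3. Mean pERK MFI of CD3+ cells by flow. Biological and technical triplicates.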

“OKT3: anti-CD3 antibody (clone OKT3), non-specific TCR stimulus” was tested, and the IL-2 secretion [1] was “responded similarly”, the IL-2 secretion [2] was “responded similarly” and the “ERK1/2 phosphorylation (pERK)” value [3] was “robust ERK1/2 phosphorylation”. For the same substance, the “ERK1/2 phosphorylation (pERK)” value [4] was “robust ERK1/2 phosphorylation”.
